Screening results from PubChem BioAssay.
CRFBP-R2 block = antagonists of CRF-BP/CRF-R2 complex, primary screen, cell-based, HEK293, calcium dye fluorescence, uHTS; CRF-induced calcium fluorescence; inhibition, % at 11.8 µM; 350,000 compounds, 0.59% hits; AID 588475, 2011;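 active = inhibition of the ligand-induced calcium signal above about 50% at the single tested concentration, limit read from the data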
TRPML3 ag = human TRPML3 channel agonists, primary screen, cell-based, HEK293 TRPML3-YFP, Fluo-8 calcium fluorescence, 3 µM | AID 1448, 2008 | 220,000 compounds, 0.29% hits | 100% = the carbachol control signal | activation, % at 3 µM | Mucolipin-3 (Homo sapiens), Q8TDD5;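 active = activation above its plate's cutoff, the mean activation of the plate's test wells plus 3 SD, cut at about 12% in these data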;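 note: 0% = DMSO only wells and 100% = carbachol wells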
Target sequence (Q8TDD5 whole entry, looked up): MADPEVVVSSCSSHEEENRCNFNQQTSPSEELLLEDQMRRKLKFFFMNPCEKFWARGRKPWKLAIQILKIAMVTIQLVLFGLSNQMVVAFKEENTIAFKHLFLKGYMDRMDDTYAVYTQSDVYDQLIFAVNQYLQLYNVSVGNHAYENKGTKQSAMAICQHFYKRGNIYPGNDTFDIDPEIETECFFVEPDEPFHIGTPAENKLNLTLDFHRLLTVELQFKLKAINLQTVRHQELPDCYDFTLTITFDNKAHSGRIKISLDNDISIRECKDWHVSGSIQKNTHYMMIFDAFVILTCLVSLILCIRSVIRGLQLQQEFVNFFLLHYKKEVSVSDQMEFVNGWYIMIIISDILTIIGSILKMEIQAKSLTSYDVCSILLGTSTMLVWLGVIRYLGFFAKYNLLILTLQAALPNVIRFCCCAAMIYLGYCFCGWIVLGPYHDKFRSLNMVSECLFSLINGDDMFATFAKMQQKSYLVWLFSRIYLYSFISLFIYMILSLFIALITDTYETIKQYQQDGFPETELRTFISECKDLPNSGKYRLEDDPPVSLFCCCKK
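Test system: HEK293 cells stably carrying human TRPML3-YFP; Doses: single dose, 3 µM final nominal compound, 0.3% DMSO final; Schedule: dye loading 1 h 37 °C then 30 min ambient, 125 s read; Technique: Fluo-8 calcium fluorescence; Benchmarks: high control carbachol 87 µM, low control DMSO.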
VIM-2 inhibitor = VIM-2 metallo-beta-lactamase inhibitors, primary screen, biochemical, epi-absorbance readout, Pseudomonas aeruginosa enzyme; 290,000 compounds, 0.89% hits; purified VIM-2, nitrocefin hydrolysis, epi-absorbance fluorescence; inhibition, % at 5.6 µM;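 active = inhibition above the mean of all tested compounds plus 3 SD, cutoff set per screening run, cut at about 7.5% in these data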;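 note: red hydrolysis product quenches plate fluorescence so inhibitors raise well fluorescence; 0% = enzyme with DMSO and 100% = DMSO without enzyme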
zfTRPN1 agonist = zebrafish TRPN1 channel agonists, primary screen, cell-based, HEK293, calcium fluorescence | transient receptor potential cation channel N1 (TRPN1/NompC), Danio rerio | HEK293 zebrafish TRPN1-YFP, Fluo-8 calcium fluorescence; 100% = response to 87 µM carbachol | activation, % at 3 µM | 220,000 compounds, 0.18% hits | AID 1424, 2008;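 active = activation above its plate's cutoff, the mean activation of test wells on that plate plus 3 SD, cut at about 19% in these data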;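 note: 0% = DMSO alone and 100% = 87 µM carbachol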
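Control set: carbachol 87 µM as high control, DMSO as low control; system: HEK293 stable line with zebrafish TRPN1-YFP; read-out: % activation versus carbachol response; detection: intracellular calcium fluorescence with Fluo-8; doses: single test compound dose, 3 µM nominal, 0.3% DMSO; schedule: dye 1 h 37 °C plus 30 min RT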
IMP-1 inhibitor = IMP-1 metallo-beta-lactamase inhibitors, primary screen, biochemical, epi-absorbance readout, Pseudomonas aeruginosa enzyme | metallo-beta-lactamase IMP-1 (Pseudomonas aeruginosa) | purified IMP-1, nitrocefin hydrolysis, epi-absorbance fluorescence | inhibition, % at 5.6 µM | 290,000 compounds, 0.45% hits | AID 1556, 2009;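 active = inhibition above the mean plus 3 SD of all compounds in the same screening run, cut at about 4.5% in these data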;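 note: 0% = IMP-1 with DMSO and 100% = DMSO wells lacking enzyme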
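Test system: recombinant IMP-1 enzyme, purified / Medium: HEPES buffer pH 7.1 with ZnSO4 and Brij 35 / Doses: single dose, 5.6 µM / Times: 25 °C, 15 min preincubation, 25 min reaction / Detection: Epi-absorbance via hydrolysed-nitrocefin quenching of white-plate fluorescence, 480/530 nm, EDTA stop / Evaluation: percent inhibition from optical density relative to buffer-blank wells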
CRFR2-BP ag = agonists of CRF-BP/CRF-R2 complex, primary screen, cell-based, HEK293, calcium dye fluorescence, uHTS; 350,000 compounds, 0.46% hits; AID 588473, 2011; calcium dye fluorescence (FLIPR); percent of saturating CRF peptide response; CRF-binding protein / CRF receptor 2 complex (human); activation, % at 13.2 µM;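 active = activation of at least 50%, plus an integration ratio under a set limit after plate pattern correction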;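 note: plate controls were neutral control wells without compound for no effect and CRF at EC100 for full effect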
An asterisk follows results filed as active; x = not tested or not shown. Most compounds without a hit are left out; they make up all but 2.1% or so of the library.

SMILES	CRFBP-R2 block	TRPML3 ag	VIM-2 inhibitor	zfTRPN1 agonist	IMP-1 inhibitor	CRFR2-BP ag
Cc1sc2ncnc(-n3cnc4ccccc43)c2c1C	-10	-1	0	-1	7.3*	-2
Cc1ccsc1C(=O)OCC(=O)N1C(C)CCCC1C (centres undefined)	-3	x	x	x	x	0
COc1cc(C)ccc1OCC(=O)OCC(=O)NCC1CCCCC1	-7	x	x	x	x	0
Cc1n[nH]c(=S)n1/N=C/c1ccc(-c2ccccc2[N+](=O)[O-])o1	14	0	1	-1	-3	-3
CC(C)(C)NC(=O)C(c1ccccc1)N(C(=O)CNC(=O)c1cccs1)c1cccnc1 (centres undefined)	7	x	-3	x	-2	0
O=C(CSc1nnc(Nc2ccccc2F)s1)NCC1CCCO1 (centres undefined)	9	x	x	x	x	1
COCOCCn1cc(CN2CCS(=O)(=O)N(Cc3ccc(-c4ccc(OC)nc4)cc3)C(C(C)C)C2=O)nn1 (centres undefined)	10	x	x	x	x	-1
NCCNC(=O)c1c(O)c2cccc3c2n(c1=O)CCC3	-3	x	12*	x	0	0
CCCCn1c(N)c(N(C)C(=O)c2cc3c(F)cccc3s2)c(=O)[nH]c1=O	2	x	x	x	x	-1
COC(=O)C1CCN(C(=O)c2oc3c(Cl)cc(C)cc3c2C)CC1	1	x	-2	x	-4	0
CCN1/C(=C\C=C(C(C)=O)C(C)=O)Sc2ccccc21	-82	7	1	14	-3	81*
O=C1CSC(=S)N1/N=C/c1c(F)cccc1F	-3	x	-2	x	12*	0
Cc1nnc2n(Cc3ccccc3)c(=O)c3c4c(sc3n12)COC(C)(C)C4	87*	1	0	0	-4	-2
CN1/C(=C\C=C(/C#N)C(=O)Nc2ccccc2F)C(C)(C)c2ccccc21	-193	2	-5	1	-4	257*
CCN(CC(=O)NCc1ccc(F)cc1)Cc1cc(=O)n2ccsc2n1	-9	0	-4	1	7.6*	-1
COc1ccc2c(c1)-c1nc(/N=C/c3ccc(O)cc3)sc1CC2	91*	-1	0	-2	1	2
O=C1S/C(=C/c2ccc(N3CCOCC3)o2)C(=O)N1Cc1c(F)cccc1Cl	-43	1	-3	-1	-3	84*
CSc1ccc(S(=O)(=O)NCC(=O)OCC(=O)N(Cc2ccccc2)C(C)C)cc1[N+](=O)[O-]	56*	x	x	x	x	1
O=C(O)c1cccc(-c2ccc(/C=N/Nc3ccc([N+](=O)[O-])cc3)o2)c1	-140	11	0	24*	0	166*
Cc1ccccc1C(=O)NC1CCN(C(=O)NC2CCCCC2)CC1	10	x	0	x	-2	-1
CC(=C\c1ccccc1)/C=C1/SC(=S)N(C(C(=O)O)C(C)C)C1=O (centres undefined)	41	0	0	0	1	-2
Cc1ncc([N+](=O)[O-])n1CCOC(=O)Nc1ccc([N+](=O)[O-])cc1	4	0	-2	2	0	2
O=C(c1ccccc1F)N1CCCC(C(=O)N2CCc3ccccc3C2)C1 (centres undefined)	-5	0	-1	1	-2	-1
C=C1CCC[C@]2(C)C[C@H]3OC(=O)C(CNC(C)(CO)CO)[C@H]3CC12 (some centres undefined)	86*	x	-3	x	-2	0
CCCOc1ccc(-c2nc(=S)[nH][nH]2)cc1	-12	1	6	0	35*	-2
SMILES	CRFBP-R2 block	TRPML3 ag	VIM-2 inhibitor	zfTRPN1 agonist	IMP-1 inhibitor	CRFR2-BP ag
CC(N)=Nc1ccc([N+](=O)[O-])cc1	-7	0	-1	1	-2	2
O=C(C(c1ccccc1)C(O)c1ccccc1)N1CCOCC1 (centres undefined)	12	x	x	x	x	2
COCC(=O)Oc1c(S(=O)(=O)c2ccccc2)c(C)nn1C(C)(C)C	-10	x	0	x	-3	1
COc1ccc(-c2n[nH]c(=S)n2-c2ccccc2C)cc1OC	6	x	0	x	-3	-1
S=C(NCc1ccccc1)Nc1ccc(Cl)cc1	57*	1	-3	5	-2	8
Cc1ccc(/C(O)=C2/C(=O)C(=O)N(Cc3cccnc3)C2c2ccccn2)cc1 (centres undefined)	1	0	3	0	-3	-1
COC(=O)C(NC(=O)CCc1c(C)nc2c(c(C)nn2-c2ccccc2)c1C)C(C)C (centres undefined)	3	x	2	x	4.6*	-2
COCCN1C(=O)C(=O)/C(=C(/O)c2ccc(C)cc2)C1c1ccccn1 (centres undefined)	-10	0	0	0	-2	4
CC(O)C(NC(=O)OCc1ccccc1)C(=O)OCc1ccccc1 (centres undefined)	2	x	x	x	x	1
CN(Cc1ccc(F)cc1)C(=O)CNC(=O)C1CCCCC1	-6	x	-3	x	0	0
CC(C)(C)c1ccc(C(=O)N2CCN(C(=O)c3ccco3)CC2)cc1	0	x	-3	x	-3	-2
COc1ccccc1NC(=O)/C(C#N)=C/c1cc([N+](=O)[O-])ccc1N1CCCC1	-43	0	0	1	-3	92*
Cc1ccc(N)c([N+](=O)[O-])c1	21	x	x	x	x	-2
CCCOC(=O)c1ccc(Oc2cn[nH]c2-c2ccc(OCC)cc2O)cc1	107*	0	-3	0	-3	-5
COc1ccc(-n2c(=S)[nH]c3cc(C(=O)Nc4ccc(C)c(F)c4)ccc3c2=O)c(OC)c1	29	x	-5	x	-4	0
O=C(NCc1cccc(F)c1)c1cccc2c1C(=O)c1ccc(N3CCC(Cc4ccccc4)CC3)cc1S2(=O)=O	-45	x	x	x	x	75*
Cc1nn(CC(=O)N2CCN(S(=O)(=O)c3ccccc3)CC2)c(C)c1[N+](=O)[O-]	44	x	x	x	x	1
O=C(Nc1ccccc1SCC1CSc2nc3ccccc3c(=O)n21)c1ccccc1 (centres undefined)	67*	0	-1	0	-3	-3
O=C(NCc1ccc2[nH]c3c(c2c1)CCCC3)c1ccc(S(=O)(=O)N2CCCC2)cc1	11	1	12*	-1	0	0
COc1cccc2cc(-c3nnc(-c4ccccc4)o3)c(=O)oc12	90*	1	-3	-1	-4	-2
